Compound activity deposited in PubChem by several laboratories.
GRIN3A LBD mod: modulators (binders) of human NR3A ligand-binding domain. actives 2.5% (n = 340,000). Tm shift relative to glycine control, % at 25 µM. NR3A LBD differential scanning fluorimetry, Tm shift; 0% = protein alone, 100% = glycine-bound protein;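 active = melting temperature shift of at least 10% of the positive control shift, at one fixed dose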
T cruzi inh: T. cruzi replication inhibition | T. cruzi beta-gal in NIH3T3, luminescence, 90 h | inhibition, % (no concentration beside the values) | actives 1.4% (n = 300,000);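 active = mean inhibition across valid replicates above about 55%, limit read from the data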;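 also: signal also drops with host cell toxicity which is not excluded here; 0% = plate median of DMSO wells and 100% = zero luminescence signal; higher percent means less beta-gal luminescence so fewer parasites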
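System: NIH/3T3 fibroblasts plus reporter T. cruzi. Medium: DMEM plus 2% FBS. Probe or stimulus: 5000 reporter trypomastigotes per well. Compound: single 50 nL compound addition per well in DMSO. Incubation: co-culture of at least 90 h after 3 h attachment. Detection: GalScreen β-gal luminescence, detergent lysis, 60 min. Evaluation: parasite load inhibition, %.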
PREPL inh: inhibitors of human prolyl oligopeptidase-like enzyme PREPL | Q4J6C6 | recombinant PREPL, fluorescence polarization activity-based probe | inhibition, % at 5.96 µM | actives 0.68% (n = 320,000) | AID 2751; in the data active = inhibition above about 43%;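 also: 0% = enzyme with DMSO and 100% = wells lacking enzyme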
Target sequence (Q4J6C6 whole entry, looked up): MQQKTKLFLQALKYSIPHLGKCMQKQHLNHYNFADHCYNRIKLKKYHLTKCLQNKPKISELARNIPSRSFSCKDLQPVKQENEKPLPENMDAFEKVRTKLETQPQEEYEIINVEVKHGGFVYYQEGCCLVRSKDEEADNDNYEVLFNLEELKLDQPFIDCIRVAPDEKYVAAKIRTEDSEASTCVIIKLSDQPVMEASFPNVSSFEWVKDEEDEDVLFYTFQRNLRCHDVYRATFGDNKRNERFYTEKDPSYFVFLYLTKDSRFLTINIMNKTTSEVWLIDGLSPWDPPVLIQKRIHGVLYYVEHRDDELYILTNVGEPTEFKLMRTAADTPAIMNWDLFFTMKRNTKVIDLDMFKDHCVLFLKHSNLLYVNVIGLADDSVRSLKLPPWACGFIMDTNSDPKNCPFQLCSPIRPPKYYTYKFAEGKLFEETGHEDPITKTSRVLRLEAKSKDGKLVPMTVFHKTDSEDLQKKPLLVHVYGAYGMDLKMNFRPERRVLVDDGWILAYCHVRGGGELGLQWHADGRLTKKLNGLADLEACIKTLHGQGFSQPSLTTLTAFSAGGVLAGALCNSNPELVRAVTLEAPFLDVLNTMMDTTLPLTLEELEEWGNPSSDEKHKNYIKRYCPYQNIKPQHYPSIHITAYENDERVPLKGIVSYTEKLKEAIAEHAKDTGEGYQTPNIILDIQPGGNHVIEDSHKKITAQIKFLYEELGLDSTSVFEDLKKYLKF
CSC inhib: blocks cancer stem cells; cancer stem cell-like cells viability, luminescence; inhibition, % at 7.5 µM; AID 2717; actives 1.1% (n = 300,000); in the data active = inhibition above about 75%; tested in HMLE shEcad cells
Beta apoptosis: blocks beta cell apoptosis. protection from apoptosis, % (no concentration beside the values). INS-1E cytokine-induced death, ATP luminescence, 48 h; percent of positive-control rescue, neutral wells zero. actives 0.8% (n = 300,000);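 active = Every replicate reaches about 75%, or at least half do and their mean reaches it too, limit read from the data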;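 also: 0% = cytokine-treated negative control wells and 100% = positive control rescue; higher means more ATP so stronger rescue from cytokine killing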
CHOP inhibitor: CHOP inhibition in unfolded protein response; CHO-K1 CHOP-promoter luciferase, tunicamycin-induced, 15-18 h; inhibition, % at 10 µM; actives 3.8% (n = 220,000);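 active = compounds that reduced the stress-induced luciferase reporter signal by more than about 70% of percent inhibition, limit read from the data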;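 also: 0% = tunicamycin plus vehicle and 100% = wells without tunicamycin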
* hit, by the source's call; · = no result given. In the library only some 6.7% were active in any assay of this set; here they are far more common.

SMILES	GRIN3A LBD mod	T cruzi inh	PREPL inh	CSC inhib	Beta apoptosis	CHOP inhibitor
COc1ccc(/C=N/NC(=O)c2ccoc2C)cc1CN1CCN(c2ccc(F)cc2)CC1	4	0	8	·	·	·
COc1cc(OC)cc(-c2c(-c3cccs3)c3cc(Br)ccc3n2C)c1	-4	·	27	46	6	·
CCC(=O)Nc1cccc(-c2cn3ccccc3n2)c1	-2	7	-5	-4	0	10
COCCCNc1oc(/C=C/c2ccccc2)nc1C#N	3	-1	12	-7	0	·
COc1ccc(S(=O)(=O)Nc2ccc(Cc3ccncc3)cc2)cc1OC	-1	-8	7	-6	44	·
Cc1nn(CCCC(=O)NCCc2ccccc2)c(=O)c2nccn12	0	-7	15	0	3	·
Oc1ccc(CN2CCCCC2)c2cccnc12	-1	68*	4	23	5	9
COc1cc2ccccc2cc1C(=O)NNC(=O)c1ccccc1O	·	57*	15	13	7	·
COc1ccc(/C=N/Nc2nccnc2Cl)cc1	12*	-9	10	32	33	72*
O=C(Nc1nc2ccccc2s1)C1c2ccccc2Oc2ccccc21	11*	12	2	55	15	85*
CN(C(=O)CSc1nnc(Cc2cccs2)n1C1CC1)C1CCS(=O)(=O)C1 (stereo unspecified)	-1	·	·	·	·	·
O=C(Nc1ccncc1)Nc1cccc(C(F)(F)F)c1	14*	41	-4	-9	5	·
O=c1[nH]c(SCc2nc3c(cnn3-c3ccccc3)c(=O)[nH]2)nc2ccccc12	-6	·	·	·	·	29
CN(C)C(=O)c1cc(Cl)ccc1Sc1cc(Cl)ccc1Cl	-4	-1	15	20	2	6
CN(Cc1ccccc1)c1nc(-c2cccc([N+](=O)[O-])c2)nc2ccccc12	-5	27	5	-1	0	29
O=C(NCCC1=CCCCC1)C(=O)NCC(c1ccco1)N1CCN(c2ccccc2)CC1 (stereo unspecified)	-15	-23	-29	20	7	94*
CCC1=C([N+](=O)[O-])C(c2ccc3c(c2)OCO3)NC(=O)N1 (stereo unspecified)	2	-17	-3	-11	-5	·
NS(=O)(=O)c1ccc(CCNC(=O)C2CCC(CNS(=O)(=O)c3ccc(Br)s3)CC2)cc1 (stereo unspecified)	13*	-5	0	-10	·	42
Cc1ccc(NC(=O)C(=Cc2ccc(C(=O)O)cc2)C(=O)Nc2ccc(C)cc2C)c(C)c1	-1	0	-2	159*	71	-14
O=C1NN(c2ccccc2)C(=O)/C1=C/c1ccc(Sc2cccc3ccccc23)o1	-5	-24	25	79*	-37	104*
Cc1c(C(=O)Nc2ccc(-c3nnc4n3CCCCC4)cc2)oc2ccc(Br)cc12	5	61*	26	-3	15	8
NS(=O)(=O)c1ccc(NC(=O)CSc2nnc(Cc3cccs3)n2-c2ccccc2)cc1	10*	-4	-12	-12	-5	9
O=C(NNc1ccnc2cc(Cl)ccc12)C1CCCCC1	2	32	11	3	127*	65
O=[N+]([O-])c1cc2c(cc1/C=N/Nc1nc(N3CCCC3)nc(N3CCCC3)n1)OCO2	-2	14	6	12	2	51
Cc1cccc(NC(=O)COc2cccc3c2CCN(C)C3=O)c1C	0	11	-10	-5	1	9
CCCOc1ccc(NCC(=O)Nc2ccc(C)cc2C)cc1	2	76*	14	-4	3	38
Oc1ccc(F)c2cccnc12	-1	-9	0	8	-6	72*
CCN(CC)S(=O)(=O)c1ccc(OC)c(NC(=O)c2ccc([N+](=O)[O-])cc2)c1	5	17	3	-8	·	15
CCC(=O)NC(=S)Nc1ccc(NC(=O)COc2ccc(Cl)cc2Cl)cc1	3	53	6	-3	2	90*
CCOC(=O)N/N=C/c1c(C)nn(-c2cccc(C(F)(F)F)c2)c1Cl	-4	-17	7	68	35	51
